Experimental data: ChEMBL document CHEMBL3046946, “Design, synthesis, and insecticidal activities of new N-benzoyl-N'-phenyl-N'-sulfenylureas” (2009)
In brackets after ≈: the same amount, converted by molar mass.

Assays:
Assay type in all cases: functional
[1] = test system: Culex pipiens pallens; test: Insecticidal activity against fourth-instar larval stage of Culex pipiens pallens (mosquito) assessed as mortality at 0.01 mg/l at 25 +/-1degC after 8 days; settings: 192 h
Procedure, shortened: (§1)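 Compounds dissolved in acetone, then diluted with distilled water to the test concentrations. Twenty fourth-instar larvae were placed in 10 mL of each test solution and reared for 8 days. Mortality was scored on a 0–100 scale, where 0 is no activity and 100 is total kill.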

[2] = test system: Mythimna separata; test: Insecticidal activity against fourth-instar larval stage of Mythimna separata (Oriental armyworm) in compound-pretreated corn leaves assessed as mortality at 0.25 mg/l at 25 +/-1degC after 4 days
[3] = test system: Culex pipiens pallens; test: Insecticidal activity against fourth-instar larval stage of Culex pipiens pallens (mosquito) assessed as mortality at 0.005 mg/l at 25 +/-1degC after 8 days; settings: 192 h; procedure, shortened: as §1
[4] = test system: Mythimna separata; test: Insecticidal activity against fourth-instar larval stage of Mythimna separata (Oriental armyworm) in compound-pretreated corn leaves assessed as mortality at 0.5 mg/l at 25 +/-1degC after 4 days
[5] = test system: Mythimna separata; test: Insecticidal activity against fourth-instar larval stage of Mythimna separata (Oriental armyworm) in compound-pretreated corn leaves assessed as mortality at 1 mg/l at 25 +/-1degC after 4 days
[6] = test system: Culex pipiens pallens; test: Insecticidal activity against fourth-instar larval stage of Culex pipiens pallens (mosquito) assessed as mortality at 0.0025 mg/l at 25 +/-1degC after 8 days; settings: 192 h; procedure, shortened: as §1
[7] = test system: Mythimna separata; test: Insecticidal activity against fourth-instar larval stage of Mythimna separata (Oriental armyworm) in compound-pretreated corn leaves assessed as mortality at 2.5 mg/l at 25 +/-1degC after 4 days
[8] = test system: Culex pipiens pallens; test: Insecticidal activity against fourth-instar larval stage of Culex pipiens pallens (mosquito) assessed as mortality at 2.5 mg/l at 25 +/-1degC after 8 days; settings: 192 h; procedure, shortened: as §1
[9] = test system: Culex pipiens pallens; test: Insecticidal activity against fourth-instar larval stage of Culex pipiens pallens (mosquito) assessed as mortality at 5 mg/l at 25 +/-1degC after 8 days; settings: 192 h; procedure, shortened: as §1
[10] = test system: Mythimna separata; test: Insecticidal activity against fourth-instar larval stage of Mythimna separata (Oriental armyworm) in compound-pretreated corn leaves assessed as mortality at 50 mg/l at 25 +/-1degC after 4 days
[11] = test system: Mythimna separata; test: Insecticidal activity against fourth-instar larval stage of Mythimna separata (Oriental armyworm) in compound-pretreated corn leaves assessed as mortality at 100 mg/l at 25 +/-1degC after 4 days
[12] = test system: Culex pipiens pallens; test: Insecticidal activity against fourth-instar larval stage of Culex pipiens pallens (mosquito) assessed as mortality at 1 mg/l at 25 +/-1degC after 8 days; settings: 192 h; procedure, shortened: as §1
[13] = test system: Mythimna separata; test: Insecticidal activity against fourth-instar larval stage of Mythimna separata (Oriental armyworm) in compound-pretreated corn leaves assessed as mortality at 200 mg/l at 25 +/-1degC after 4 days
[14] = test system: Mythimna separata; test: Insecticidal activity against fourth-instar larval stage of Mythimna separata (Oriental armyworm) in compound-pretreated corn leaves assessed as mortality at 40 mg/l at 25 +/-1degC after 4 days
[15] = test system: Plutella xylostella; test: Insecticidal activity against larvae of Plutella xylostella (diamondback moth) in cabbage leaves assessed as mortality at 25 +/-1degC treated for 5 secs before larval infestation measured after 4 days by leafdip method; settings: 96 h
Procedure, shortened: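 Leaf-dip assay. Cabbage leaf disks (1.8 cm diameter) were dipped in test solution for 5 s, air-dried, and placed in tubes lined with filter paper. Ten second-instar larvae were added per tube. Percent mortality was read 4 days after treatment, in triplicate. LC50 was derived by Finney probit analysis of the mortality regression lines.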

[16] = test system: Spodoptera exigua; test: Insecticidal activity against third-instar larval stage of Spodoptera exigua in cabbage leaves assessed as mortality at 25 +/-1degC treated for 5 secs before larval infestation measured after 4 days by leaf dip method; settings: foliar, 96 h
Procedure, shortened: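 Leaf-dip assay. Fresh cabbage leaf disks (1.8 cm diameter) were dipped in test solution for 5 s before larvae were added. LC50 was calculated by Finney probit analysis of the mortality regression lines.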

Structure (SMILES) | mortality at 0.01 µg/mL [1] [%] | mortality at 0.25 µg/mL [2] [%] | mortality at 0.5 µg/mL [4] [%] | mortality at 1 µg/mL [5] [%] | further results
O=C(NC(=O)N(SN1CCOCC1)c1ccc(Cl)cc1)c1c(F)cccc1F | 100 | 80 | 100 | 100 | mortality at 0.005 µg/mL [3]: 30%; mortality at 0.0025 µg/mL [6]: 0%
O=C(NC(=O)N(SSNc1ccc(C(F)(F)F)cc1)c1ccc(C(F)(F)F)cc1)c1ccccc1Cl |  | 0 | 60 | 70 | mortality at 2.5 µg/mL [7]: 100%
O=C(NC(=O)N(SN1CCCCC1)c1ccccc1)c1c(F)cccc1F |  |  |  |  | mortality at 2.5 µg/mL [8]: 70%; mortality at 5 µg/mL [9]: 100%; mortality at 50 µg/mL [10]: 0%; mortality at 100 µg/mL [11]: 40%; mortality at 1 µg/mL [12]: 0%; mortality at 200 µg/mL [13]: 90%
O=C(NC(=O)N(SN1CCCCC1)c1ccc(OC(F)(F)F)cc1)c1c(F)cccc1F | 100 | 50 | 100 | 100 | mortality at 0.005 µg/mL [3]: 100%; mortality at 0.0025 µg/mL [6]: 75%
O=C(NC(=O)N(SN(C(=O)NC(=O)c1c(F)cccc1F)c1ccc(OC(F)(F)F)cc1)c1ccc(OC(F)(F)F)cc1)c1c(F)cccc1F |  | 20 | 55 | 100 | 
CCOC(=O)CCN(Cc1ccccc1)SN(C(=O)NC(=O)c1c(F)cccc1F)c1ccc(Cl)cc1 | 60 | 30 | 50 | 100 | mortality at 0.005 µg/mL [3]: 0%
O=C(NC(=O)N(SNc1ccc(Cl)cc1)c1ccc(Cl)cc1)c1c(F)cccc1F |  | 0 | 70 | 100 | 
O=C(NC(=O)N(SSN(C(=O)NC(=O)c1ccccc1Cl)c1ccc(OC(F)(F)F)cc1)c1ccc(OC(F)(F)F)cc1)c1ccccc1Cl |  | 10 | 60 | 85 | mortality at 2.5 µg/mL [7]: 100%
O=C(NC(=O)N(SN(C(=O)NC(=O)c1c(F)cccc1F)c1ccc(Cl)cc1)c1ccc(Cl)cc1)c1c(F)cccc1F |  | 25 | 85 | 100 | 
O=C(NC(=O)N(SSNc1ccc(C(F)(F)F)cc1)c1ccc(C(F)(F)F)cc1)c1c(F)cccc1F |  | 10 | 70 | 100 | 
CCOC(=O)CCN(Cc1ccccc1)SN(C(=O)NC(=O)c1c(F)cccc1F)c1ccc(OC(F)(F)F)cc1 | 100 |  |  | 100 | mortality at 40 µg/mL [14]: 0.0025%
O=C(NC(=O)N(SNc1ccc(C(F)(F)F)cc1)c1ccc(C(F)(F)F)cc1)c1c(F)cccc1F |  | 45 | 80 | 100 | 
O=C(NC(=O)N(SN(C(=O)NC(=O)c1c(F)cccc1F)c1ccc(OC(F)(F)F)cc1)c1ccc(OC(F)(F)F)cc1)c1ccccc1Cl |  | 50 | 95 | 100 | LC50 [15]: 40.1 mg/L (≈ 53.6 µM); LC50 [16]: 31.4 mg/L (≈ 42 µM)
